# Data taken from ChEMBL document CHEMBL4411287, “Discovery and optimization of a series of 3-substituted indazole derivatives as multi-target kinase inhibitors for the treatment of lung squamous cell carcinoma” (Eur J Med Chem, 2019).
# Tests used:
# [1] = molecular target: T1, Discoidin domain-containing receptor 2 (Homo sapiens) (UniProt Q16832); assay: Inhibition of DDR2 (unknown origin) at 100 nM using poly (Glu, Tyr) 4:1 substrate after 60 mins by ELISA relative to control
# T1 sequence (whole entry): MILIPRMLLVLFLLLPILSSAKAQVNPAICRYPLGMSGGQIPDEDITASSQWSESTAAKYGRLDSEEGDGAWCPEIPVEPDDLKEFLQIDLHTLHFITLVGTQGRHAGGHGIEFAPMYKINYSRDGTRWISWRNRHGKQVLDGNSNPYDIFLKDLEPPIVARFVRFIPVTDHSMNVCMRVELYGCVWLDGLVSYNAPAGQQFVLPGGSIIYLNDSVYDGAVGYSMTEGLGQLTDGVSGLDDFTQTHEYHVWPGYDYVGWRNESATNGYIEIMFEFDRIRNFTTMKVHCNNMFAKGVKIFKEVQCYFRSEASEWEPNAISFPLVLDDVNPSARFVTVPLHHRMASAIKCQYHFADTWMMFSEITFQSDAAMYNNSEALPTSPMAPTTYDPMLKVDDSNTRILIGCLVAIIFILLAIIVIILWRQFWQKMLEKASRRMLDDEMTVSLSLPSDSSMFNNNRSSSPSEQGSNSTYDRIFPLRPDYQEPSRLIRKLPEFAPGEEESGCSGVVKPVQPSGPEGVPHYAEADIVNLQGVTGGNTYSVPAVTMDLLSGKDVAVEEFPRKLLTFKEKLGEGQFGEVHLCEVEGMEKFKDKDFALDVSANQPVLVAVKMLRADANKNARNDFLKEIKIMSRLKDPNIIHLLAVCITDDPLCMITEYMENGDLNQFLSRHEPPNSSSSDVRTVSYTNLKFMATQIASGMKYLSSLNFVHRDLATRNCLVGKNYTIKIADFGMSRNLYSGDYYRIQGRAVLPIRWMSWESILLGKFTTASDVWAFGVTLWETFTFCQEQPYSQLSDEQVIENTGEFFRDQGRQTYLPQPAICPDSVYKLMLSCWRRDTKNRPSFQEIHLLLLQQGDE
# In short: (§1)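 ELISA with purified recombinant DDR2 on poly(Glu,Tyr) 4:1 precoated at 20 µg/mL. 10 µM ATP in HEPES pH 7.4 buffer with MgCl2, MnCl2, Na3VO4 and DTT, 1% DMSO; 60 min at 37 °C. Phosphotyrosine detected by PY99 and HRP anti-mouse IgG with o-phenylenediamine at A490. Inhibition = 1−A490/A490control; two separate experiments.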
# [2] = AUC (0 to infinity) in ICR(CD-1) mouse at 10 mg/kg, po administered via gavage by triple quadrupole mass spectrometric analysis; type: ADME, organism-based; parameters: dose 10 mg/kg, route oral, time infinity; conditions: in vivo
# In short: (§2)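 Oral gavage at 1 mg/mL in 1% Tween80/water to male ICR mice (18-22 g, n=3). Plasma sampled at 0.25, 0.5, 1, 2, 4, 8 and 24 h, protein precipitated with methanol:acetonitrile (1:1) containing internal standard, and quantified by UPLC-triple quadrupole MS. AUC and MRT were taken from per-animal time-concentration curves. Cmax is the maximum plasma level and Tmax the time to reach it.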
# [3] = test system: NCI-H2286; assay: Antiproliferative activity against human NCI-H2286 cells after 72 hrs by CCK8 assay; conditions: NCI-H2286, 72 h
# [4] = MRT in ICR(CD-1) mouse at 10 mg/kg, po administered via gavage by triple quadrupole mass spectrometric analysis; type: ADME, organism-based; conditions: in vivo
# In short: (§3)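 Dosed by gavage at 1 mg/mL in 1% Tween80/water to male ICR mice, 18-22 g, n=3. Blood taken at 0.25, 0.5, 1, 2, 4, 8 and 24 h. Plasma precipitated with methanol:acetonitrile (1:1) containing internal standard, then UPLC-MS/MS on a C18 column with an ammonium acetate/formic acid–acetonitrile gradient. Tmax read directly from the data; MRT calculated per animal from concentration–time curves.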
# [5] = Tmax in ICR(CD-1) mouse at 10 mg/kg, po administered via gavage by triple quadrupole mass spectrometric analysis; type: ADME, organism-based; conditions: in vivo; in short: as §3
# [6] = Cmax in ICR(CD-1) mouse at 10 mg/kg, po administered via gavage by triple quadrupole mass spectrometric analysis; type: ADME, organism-based; parameters: dose 10 mg/kg, route oral; conditions: in vivo; in short: as §2
# [7] = test system: KG-1; assay: Antiproliferative activity against human KG1 cells after 72 hrs by CCK8 assay; conditions: KG-1, 72 h
# [8] = molecular target: T2, Discoidin domain-containing receptor 2 (Homo sapiens, UniProt Q16832); assay: Inhibition of DDR2 (unknown origin) using poly (Glu, Tyr) 4:1 substrate after 60 mins by ELISA
# T2 sequence (Q16832 whole entry): T1 sequence (whole entry)
# [9] = Half life in ICR(CD-1) mouse at 10 mg/kg, po administered via gavage by triple quadrupole mass spectrometric analysis; type: ADME, organism-based; conditions: in vivo; in short: as §2
# [10] = AUC (0 to t) in ICR(CD-1) mouse at 10 mg/kg, po administered via gavage by triple quadrupole mass spectrometric analysis; type: ADME, organism-based; conditions: in vivo; in short: as §2
# [11] = test system: NCI-H2286; assay: Antiproliferative activity against human NCI-H2286 cells at 100 nM after 72 hrs by CCK8 assay relative to control; type: functional
# [12] = molecular target: T1, Discoidin domain-containing receptor 2 (Homo sapiens); assay: Inhibition of DDR2 (unknown origin) at 1000 nM using poly (Glu, Tyr) 4:1 substrate after 60 mins by ELISA relative to control; in short: as §1
smiles,measurement,setting,value
Cc1ccc(C(=O)Nc2ccc(N3CCN(C)CC3)cc2)cc1-c1ccc2cn[nH]c2c1,inhibition,[1],25.8%
Cc1ccc(C(=O)Nc2cccc(C(F)(F)F)c2)cc1-c1ccc2c(-c3cnn(CC(C)O)c3)n[nH]c2c1 (stereo not drawn),AUC(0-inf),[2],334 ng·h/mL
same,IC50,[3],196 nM
same,MRT,[4],1.37 h
same,Tmax,[5],0.25 h
same,Cmax,[6],202 ng/mL
same,IC50,[7],339 nM
same,IC50,[8],3.7 nM
same,half-life,[9],0.75 h
same,AUC(0-t),[10],324 ng·h/mL
COc1ccc(NC(=O)c2cccc(C(F)(F)F)c2)cc1-c1ccc2cn[nH]c2c1,IC50,[8],67.9 nM
Cc1ccc(C(=O)Nc2cccc(C(F)(F)F)c2)cc1-c1ccc2c(-c3ccc(N4CCC(N5CCOCC5)CC4)cc3)n[nH]c2c1,IC50,[7],177 nM
same,IC50,[8],8.7 nM
Cc1ccc(C(=O)Nc2cc(CN3CCN(CCO)CC3)cc(C(F)(F)F)c2)cc1-c1ccc2cn[nH]c2c1,IC50,[8],3.4 nM
Cc1ccc(C(=O)Nc2cccc(C(F)(F)F)c2)cc1-c1ccc2c(-c3ccc(CN4CCN(C)CC4)cc3)n[nH]c2c1,IC50,[7],120 nM
same,IC50,[8],6.2 nM
same,Activity,[11],13%
Cc1ccc(C(=O)Nc2cccc(C(F)(F)F)c2)cc1-c1ccc2c(-c3cnn(CCN4CCOCC4)c3)n[nH]c2c1,IC50,[7],114 nM
same,IC50,[8],2.6 nM
same,Activity,[11],49%
Cc1cc(NC(=O)c2cccc(C(F)(F)F)c2)cc(-c2ccc3cn[nH]c3c2)c1,inhibition,[1],27.4%
Cc1ccc(C(=O)Nc2cccc(C(F)(F)F)c2)cc1-c1ccc2c(-c3ccc(C(=O)N4CCN(C)CC4)cc3)n[nH]c2c1,IC50,[7],300 nM
same,IC50,[8],6.5 nM
same,Activity,[11],45%
Cc1ccc(C(=O)Nc2cccc(C(C)C)c2)cc1-c1ccc2cn[nH]c2c1,IC50,[8],1.2 nM
O=C(Nc1ccc(Cl)c(-c2ccc3cn[nH]c3c2)c1)c1cccc(C(F)(F)F)c1,IC50,[8],9.5 nM
Nc1n[nH]c2ccc(-c3cccc(NC(=O)c4cccc(C(F)(F)F)c4)c3)cc12,inhibition,[1],13.1%
same,inhibition,[12],35.9%
Cc1ccc(C(=O)Nc2cccc(C(F)(F)F)c2)cc1-c1ccc2c(-c3cnn(C(C)C)c3)n[nH]c2c1,IC50,[7],452 nM
same,IC50,[8],7.7 nM
same,Activity,[11],31%
Cc1ccc(C(=O)Nc2cccc(C(C)(C)C#N)c2)cc1-c1ccc2cn[nH]c2c1,IC50,[8],2.7 nM
Nc1n[nH]c2cc(-c3cccc(NC(=O)c4cccc(C(F)(F)F)c4)c3)ccc12,inhibition,[1],22.8%
same,inhibition,[12],24.8%
Cc1ccc(C(=O)Nc2cccc(C(F)(F)F)c2)cc1-c1ccc2c(-c3ccc(N4CCOCC4)cc3)n[nH]c2c1,IC50,[3],140 nM
same,IC50,[7],561 nM
same,IC50,[8],21.6 nM
Cn1ncc2ccc(-c3cccc(NC(=O)c4cccc(C(F)(F)F)c4)c3)cc21,inhibition,[1],7.6%
same,inhibition,[12],29.8%
Cc1ccc(-c2ccc3cn[nH]c3c2)cc1NC(=O)c1cccc(C(F)(F)F)c1,inhibition,[1],37.3%
Cc1ccc(C(=O)Nc2cccc(C(F)(F)F)c2)cc1-c1ccc2c(-c3cnn(C4CCCCO4)c3)n[nH]c2c1 (stereo not drawn),IC50,[7],121 nM
same,IC50,[8],5.2 nM
same,Activity,[11],45%
CCn1cc(-c2n[nH]c3cc(-c4cc(C(=O)Nc5cccc(C(F)(F)F)c5)ccc4C)ccc23)cn1,IC50,[3],19.8 nM
same,IC50,[7],257 nM
same,IC50,[8],2.6 nM
Cc1ccc(C(=O)Nc2cc(CN3CCN(C4CCCC4)CC3)cc(C(F)(F)F)c2)cc1-c1ccc2cn[nH]c2c1,IC50,[8],7 nM
Cc1ccc(C(=O)Nc2cccc(N3CCN(C)CC3)c2)cc1-c1ccc2cn[nH]c2c1,inhibition,[1],37.3%
Cc1c(NC(=O)c2cccc(C(F)(F)F)c2)cccc1-c1ccc2cn[nH]c2c1,inhibition,[1],41.8%
O=C(Nc1cccc(-c2ccc3cn[nH]c3c2)c1)Nc1cccc(C(F)(F)F)c1,inhibition,[1],20.1%
same,inhibition,[12],53.3%
CCCn1cc(-c2n[nH]c3cc(-c4cc(C(=O)Nc5cccc(C(F)(F)F)c5)ccc4C)ccc23)cn1,IC50,[7],358 nM
same,IC50,[8],3.2 nM
same,Activity,[11],41%
Cc1ccc(C(=O)Nc2cc(CN3CCN(C)CC3)cc(C(F)(F)F)c2)cc1-c1ccc2cn[nH]c2c1,IC50,[8],4.7 nM
Cc1ccc(C(=O)Nc2cccc(C(F)(F)F)c2)cc1-c1ccc2c(-c3ccc(N4CCN(C)CC4)cc3)n[nH]c2c1,IC50,[3],89.5 nM
same,Tmax,[5],1.33 h
same,Cmax,[6],15.9 ng/mL
same,IC50,[7],136 nM
same,IC50,[8],8.8 nM
same,AUC(0-t),[10],44 ng·h/mL
Cc1ccc(C(=O)Nc2cccc(CN3CCN(C)CC3)c2)cc1-c1ccc2cn[nH]c2c1,IC50,[8],75.9 nM
O=C(Nc1ccc(F)c(-c2ccc3cn[nH]c3c2)c1)c1cccc(C(F)(F)F)c1,IC50,[8],64.3 nM
O=C(Nc1cccc(C(F)(F)F)c1)c1cccc(-c2ccc3cn[nH]c3c2)c1,inhibition,[1],58.2%
same,inhibition,[12],84.7%
Cc1ccc(C(=O)NCc2cccc(C(F)(F)F)c2)cc1-c1ccc2cn[nH]c2c1,IC50,[8],8 nM
Cc1ccc(C(=O)NCc2cccc(N3CCN(C)CC3)c2)cc1-c1ccc2cn[nH]c2c1,inhibition,[1],23.2%
Cc1ccc(C(=O)Nc2ccc(CN3CCN(C)CC3)cc2)cc1-c1ccc2cn[nH]c2c1,IC50,[8],6.7 nM
Cc1ccc(NC(=O)c2cccc(C(F)(F)F)c2)cc1-c1ccc2cn[nH]c2c1,IC50,[8],5.5 nM
Cc1ccc(C(=O)Nc2cccc(C(F)(F)F)c2)cc1-c1ccc2c(-c3cnn(C4CCN(C)CC4)c3)n[nH]c2c1,AUC(0-inf),[2],563 ng·h/mL
same,IC50,[3],56.5 nM
same,MRT,[4],3.96 h
same,Tmax,[5],1.33 h
same,Cmax,[6],170 ng/mL
same,IC50,[7],93.3 nM
same,IC50,[8],3.8 nM
same,half-life,[9],2.75 h
same,AUC(0-t),[10],552 ng·h/mL
Cc1ccc(C(=O)Nc2cccc(C(F)(F)F)c2)cc1-c1ccc2c(-c3cnn(CC(=O)N(C)C)c3)n[nH]c2c1,IC50,[3],> 1000 nM
same,IC50,[7],441 nM
same,IC50,[8],2.7 nM
CCN1CCN(Cc2cc(NC(=O)c3ccc(C)c(-c4ccc5cn[nH]c5c4)c3)cc(C(F)(F)F)c2)CC1,IC50,[8],3.9 nM
Cc1ccc(C(=O)Nc2cccc(C(F)(F)F)c2)cc1-c1ccc2c(-c3cnn(CCO)c3)n[nH]c2c1,IC50,[7],174 nM
same,IC50,[8],2.9 nM
same,Activity,[11],35%
Cc1ccc(C(=O)Nc2cccc(C(F)(F)F)c2)cc1-c1ccc2c(-c3cnn(C4CCOC4)c3)n[nH]c2c1 (stereo not drawn),IC50,[3],69.7 nM
same,IC50,[7],304 nM
same,IC50,[8],6.2 nM
